The campaign covered roughly 330,000 compounds. About 300 (0.091%) were called active. Only a selection was taken, and actives are over-represented in it overall. Unmarked numbers belong to inactive results.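 Rule for the calls: active = percent activation above the screen-wide mean plus 3 SD (cut at about 25% in these data); inactive = the rest.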
molecular target: Caspase-7 (Homo sapiens) (UniProt P55210); experiment: activation of procaspase-7 enzyme – biochemical, absorbance, HTS, human, counter-screen for procaspase-3 activator project, primary screen (AID 463210); details: recombinant procaspase-7, Ac-DEVD-pNA absorbance 405 nm; at 8.5 µM; active compounds read high; D23A/D198A/D206A triple mutant, cannot self-cleave; scale: DMSO 0, 5 µM enzyme 100
Sequence (P55210 whole entry D23A/D198A/D206A): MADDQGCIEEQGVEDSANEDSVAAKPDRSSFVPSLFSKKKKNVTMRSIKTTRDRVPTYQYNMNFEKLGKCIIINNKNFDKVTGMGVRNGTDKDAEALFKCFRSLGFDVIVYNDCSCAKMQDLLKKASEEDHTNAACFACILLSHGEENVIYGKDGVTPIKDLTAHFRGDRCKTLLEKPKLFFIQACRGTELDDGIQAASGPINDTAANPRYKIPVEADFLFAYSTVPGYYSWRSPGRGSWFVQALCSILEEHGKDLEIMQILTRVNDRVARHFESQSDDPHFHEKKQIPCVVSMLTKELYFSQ
Outline: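 buffer or medium = Zinc-free HEPES/NaCl buffer, pH 7.4 | material = Procaspase-7 triple mutant (PC-7 D3A) | input = 2 µM procaspase-7 mutant as dispensed | signal = Epi-absorbance of released pNA at 405 nm, two timepoints | timing = 1 h preincubation, 2 h reaction | replicates = singlicate compound testing | evaluation = % activation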

Structure (SMILES) | activation
O=S(=O)(Oc1ccccc1C(=S)N1CCOCC1)c1ccc(Cl)cc1 | 5.11%
C=CCN(C(=O)Nc1ccc2oc(C)nc2c1)c1ccccc1 | -21.8%
CCCCn1c(-c2cccc(C)c2)nc2cc3[nH]c(=O)c(C(C)C)nc3cc21 | 11.3%
O=C(O)CCS(=O)(=O)c1ccc(-c2ccccc2)cc1 | 6.38%
O=C(NCCc1ccco1)c1ccc(OCc2cn3ccccc3n2)cc1 | 15.8%
CN1CCN(C(=O)C2=C[C@H](c3ccc4c(c3)OCO4)C[C@H](OCc3ccc(CO)cc3)O2)CC1 | 0.27%
COc1ccccc1CNC(=O)CN1CCC(n2cnc3cc(F)ccc32)CC1 | -8.61%
Cc1ccc(C)c(NS(=O)(=O)c2c(C)[nH]c(C)c2C(=O)N2CCCCC2)c1 | 4.13%
CCCCOC(=O)Cn1c(=O)n(CC(=O)OCCCC)c2cc(C)ccc21 | 26.8% (active)
CCCCc1ccc(NS(=O)(=O)c2cccc(C(=O)N3CCCN(C)CC3)c2)cc1 | -3.56%
CCN(CC)c1ccc2oc(=O)c(C)nc2c1 | 40.2% (active)
CCNS(=O)(=O)c1ccc(NC(=O)c2cncc(Br)c2)cc1 | 3.96%
CCOc1ccc2c(c1)c(=O)c(S(=O)(=O)c1ccc(C)cc1)cn2CC | -6.47%
COc1ccc(CCNC(=O)CN2C(=O)COc3ccc(S(=O)(=O)N4CCCC4)cc32)cc1OC | -1.51%
COc1ccc(CN(C(=O)CSc2nnc(-c3ccc(OC)c(OC)c3)o2)c2ccc(F)cc2)cc1 | -3.3%
O=C(COc1cccc2c1CCNC2=O)NC1CCCCC1 | -3.37%
CCOC(=O)C1(CCOC)CCN(Cc2ccc(C(=O)OC)cc2)CC1 | 1.4%
CC(C(=O)NCCc1ccc(S(N)(=O)=O)cc1)N1C(=O)CC(C)(C)Sc2ccccc21 (stereo not given) | -4.12%
CC(C)C(c1nnnn1C(C)(C)C)N1CCN(Cc2cccnc2)CC1 (stereo not given) | -6.66%
Cc1cccc(N2CC(C)Cn3c2nc2c3c(=O)n(CC(=O)OCc3ccccc3)c(=O)n2C)c1 (stereo not given) | 1.17%
O=C(NC1CCc2ccccc21)C12CN(Cc3ccccc3)CC1C(c1cccc([N+](=O)[O-])c1)=NO2 (stereo not given) | 7.39%
COc1ccc(CSc2nc(N3CCOCC3)c3c(c2C#N)CC(C)(C)OC3)cc1 | -0.56%
COc1ccc(CCNC2=C(Cl)C(=O)N(Cc3ccccc3)C2=O)cc1OC | -9.7%

Structure (SMILES) | activation
COc1ccc2sc(-c3ccc(S(C)(=O)=O)cc3)c(-c3ccc(C(N)=O)cc3)c2c1 | -9.45%
COc1ccc(C(=O)N2CCCCC2C(=O)Nc2ccc(-n3nc(C)cc3C)cc2)o1 (stereo not given) | 0.38%
O=C1CCCCN1CCCC(=O)N1CCCC(Nc2ccc(F)cc2)C1 (stereo not given) | -11.7%
COc1ccc2sc(-c3ccc(S(C)(=O)=O)cc3)c(C#Cc3cncn3C)c2c1 | 32.4% (active)
COC(=O)c1ccc(N2CCOCC2)c(NC(=O)c2ccc(Br)o2)c1 | 1.06%
CCOC(=O)/C=C/c1ccc(C(F)(F)F)cc1S(=O)(=O)NC(C)(C)C | 2.37%
CCN(C[C@H]1N[C@@](CC)(C(=O)OC)[C@H]2C(=O)N(C)C(=O)[C@@H]12)C(=O)Nc1ccc(F)cc1 | 3.05%
CSCc1cc(N2CCOCC2)nc(SCc2ccc(Cl)cc2Cl)n1 | -1.6%
CNS(=O)(=O)c1cccc(C(=O)NC2CCCc3ccccc32)c1 (stereo not given) | 38.5% (active)
Cc1ccc2c(CC(=O)NCc3cccs3)coc2c1 | -3.04%
COc1ccc(CNC(=O)COC(=O)CCS(=O)(=O)c2ccc(C)cc2)cc1OC | 6.34%
CCOC(=O)C1=C(CN2CCc3ccccc32)NC(=O)NC1c1cc(C)ccc1C (stereo not given) | 1.19%
CCn1c2ccccc2c2cc(NC(=O)C/C(C)=N/NC(=O)c3ccccc3N)ccc21 | -4.21%
Cc1nccn1CCC1CCCCN1C(=O)CCc1nnc(-c2ccsc2)o1 (stereo not given) | 0.42%
CCCc1c(C(=O)N/N=C(\C)CCc2ccc(OC)cc2)nnn1-c1nonc1N | 2.5%
COc1ccc(C2(C)ON(c3ccccc3C(F)(F)F)C2=O)cc1 (stereo not given) | 2.15%
CCc1c(C)c2ccc(OC3CCCCC3=O)cc2oc1=O (stereo not given) | 4.02%
Cc1ccc(S(=O)(=O)N2C[C@@H]3CCCC[C@@H]3[C@@H](C)[C@H]2c2cn(Cc3ccccc3)c3ccc(F)cc23)cc1 | 6.02%
COc1cccc(C(=O)n2ccc(-c3cccs3)n2)c1 | 7.3%
CN1CCN(c2ccccc2NC(=O)COc2ccc(C3CCCCC3)cc2)CC1 | 6.3%
CC1(c2nnc(Cc3ccccc3)o2)CC(c2ccccc2F)=NO1 (stereo not given) | -4.57%
Cc1nc(SCC(=O)N2CCc3ccccc3C2)c2c(C)c(C)sc2n1 | 18.1%
CCOC(=O)N1CCN(C(=O)c2ccccc2SCC(=O)NCC2CCCCC2)CC1 | -1.95%

Structure (SMILES) | activation
COC(=O)CC1=NN(c2nc(C)cc(C)n2)C(=O)C1 | 2.23%
Fc1ccc(N2N=C(c3cccs3)CC2c2ccco2)c(F)c1 (stereo not given) | 51% (active)
O=S(=O)(NCCSc1ccccn1)c1ccc(Cl)cc1 | -2.06%
CCOC(=O)Cn1c2c(c(-c3ccccc3OC)cc1=O)CCCC2 | 0.27%
Cc1csc(/N=C/N(C)C)c1C#N | -2.59%
COc1ccc(Nc2ncnc3sc(-c4ccccc4)cc23)c(OC)c1 | 47.3% (active)
O=C(Cc1coc2ccc3ccccc3c12)NCc1cccs1 | 9.96%
O=C1OCCN1C(=O)[C@H]1[C@H](c2ccc(F)cc2)C(c2ccccc2)=NN1c1ccc(Br)cc1 | 28.9% (active)
CC1(C)Cc2c(sc(NC(=O)C(=O)NCC3CCCO3)c2C(=O)O)CO1 (stereo not given) | 1.97%
Cc1ccc(S(=O)(=O)N(CC(=O)NCCSC2CCCCC2)c2ccccc2F)cc1 | 12.3%
O=C(Cn1cncn1)N/N=C/c1c2ccccc2cc2ccccc12 | -18.1%
CC(=O)c1ccc(OC(=O)N2CCOCC2)cc1 | -1.27%
CCCn1c(C)cc(/C=C(\C#N)C(=O)OCC(=O)N(C)c2c(N)n(Cc3ccccc3)c(=O)[nH]c2=O)c1C | -1.74%
CCOc1cc(C(=O)Nc2c(C)ccc3nsnc23)cc(OCC)c1OCC | -0.81%
COc1ccccc1N1N=C(c2cccs2)CC1c1ccccc1 (stereo not given) | -22.6%
O=C(c1cn(-c2ccccc2)nc1-c1cccnc1)N1CCN(S(=O)(=O)c2ccccc2F)CC1 | 11.3%
Cn1cc(S(=O)(=O)NC(c2ccccc2)c2ccccc2)c(=O)n(C)c1=O | 8.63%
Cc1ccc(CSCCNC(=O)CN(c2ccc(F)cc2)S(C)(=O)=O)cc1 | -2.84%
COc1ccc(NC(=O)c2cccc3c2C(=O)N(CC2CCCO2)C3)cc1OC (stereo not given) | 9.62%
OCCC1CN(Cc2cccn2-c2nccs2)CCN1CCc1ccccc1 (stereo not given) | 3.58%
Cc1cc(C)cc(Oc2c(C(F)(F)F)oc3cc(OCC(=O)O)ccc3c2=O)c1 | -4.44%
COc1ccc(NC(=O)CNC(=O)Cn2ccc3ccccc3c2=O)c(OC)c1 | -4.04%
Cn1c(C(=O)O)ccc1S(=O)(=O)N(Cc1ccccc1)Cc1ccccc1 | -2.76%

Structure (SMILES) | activation
CC(=O)N[C@@H](C)C(=O)N1CCC(n2nccc2NC(=O)CCCc2ccccc2)CC1 | 8.17%
CCOC(=O)C1CCN(C(=O)COC(=O)C2CCN(S(=O)(=O)c3ccc4c(c3)OCCO4)CC2)CC1 | 2.16%
C=CCN1CN(S(=O)(=O)c2ccc(OC)cc2)c2nc3ccccc3nc21 | 10.1%
Nc1ncnc(Nc2cccc(Cl)c2Cl)n1 | 1.33%
Cc1ncn2cc(-c3ccc(Cl)cc3Cl)[nH]c(=O)c12 | 10.9%
O=C(Nc1cccc2c1CCCC2)c1ccc(F)cc1 | 7.3%
COc1ccc(NC(=O)C2CCN(S(=O)(=O)c3ccc4[nH]c(=O)oc4c3)CC2)c(OC)c1 | -1.26%
CCOC(=O)CN1C(=O)C(=O)c2cc(C)ccc21 | 3.45%
CC(CCc1ccccc1)NC(=O)COC(=O)c1ccc(F)cc1 (stereo not given) | 4.27%
COc1ccc(Nc2ncc(C(=O)N3CCN(c4ccccc4OC)CC3)c3ccccc23)cc1 | 49.2% (active)
COc1ccc(-c2sc3ccc(OC)cc3c2C#Cc2ccccn2)cc1 | 25.1%
O=C(O)CCN(Cc1ccccc1)S(=O)(=O)c1c(Cl)cccc1Cl | 3.54%
COC(=O)c1cccnc1NC(=S)NC(C)C | 3.88%
Cc1ccc(S(=O)(=O)NCCC(=O)OCC(=O)N(C)c2ccccc2)cc1 | 1.61%
CC(=O)Nc1ccc(NS(=O)(=O)c2cc(C)sc2C)cc1 | 4.24%
CNS(=O)(=O)c1cccc(C(=O)NCC2CCCCC2)c1 | 1.69%
CC1=C(N2CCN(c3ncccn3)CC2)CCC1=O | -1.68%
CCCCCCCC[n+]1cccc(C(=O)N2c3c(nc(N)[nH]c3=O)NC(C)C2C)c1 (stereo not given) | -2.79%
COc1cccc(CNC(=O)CN(C)S(=O)(=O)c2ccc3c(c2)c(=O)n(C)c(=O)n3C)c1 | 3.47%
CN(C(=O)CCNC(=O)Cn1ccc2ccccc2c1=O)c1ccc(Br)cc1 | 4.82%
Cc1cc(C)c(C)c(S(=O)(=O)N2CCN(C(=O)c3ccc4c(=O)n5c(nc4c3)CCC5)CC2)c1C | 0.83%

From PubChem BioAssay AID463210 (The Scripps Research Institute Molecular Screening Center, 2010)
